In series [1] the target is T1, Multidrug export protein MepA (Staphylococcus aureus (strain NCTC 8325)) (UniProt Q2G140).
T1 sequence (whole entry): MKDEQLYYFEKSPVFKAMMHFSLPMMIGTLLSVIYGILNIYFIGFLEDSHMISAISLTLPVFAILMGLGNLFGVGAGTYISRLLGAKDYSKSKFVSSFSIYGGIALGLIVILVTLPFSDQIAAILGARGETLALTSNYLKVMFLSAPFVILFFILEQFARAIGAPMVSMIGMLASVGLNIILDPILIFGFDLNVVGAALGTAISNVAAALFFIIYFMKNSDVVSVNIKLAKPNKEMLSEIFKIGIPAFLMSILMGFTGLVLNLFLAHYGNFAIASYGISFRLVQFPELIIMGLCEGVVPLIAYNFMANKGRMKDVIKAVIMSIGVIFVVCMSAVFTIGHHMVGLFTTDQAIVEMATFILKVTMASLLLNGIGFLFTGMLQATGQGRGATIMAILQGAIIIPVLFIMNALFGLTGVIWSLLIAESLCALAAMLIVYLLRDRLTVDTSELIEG
Briefly: Inhibition of MepA in Staphylococcus aureus SA-K2886 assessed as synergistic potentiation of EtBr-induced antimicrobial activity by measuring […] at 3.13 ug/ml by microdilution method based Checkerboard assay (reference value: 25 ug/ml). An outline of the steps: (§1)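 Checkerboard combination of EtBr with compound, using broth microdilution MICs. SA-K2886 (norA-deleted, pALC2073-mepA) and SA-K2885 (norA-deleted, empty pALC2073) were run with 0.05 µg/mL tetracycline in all experiments to induce the xyl/tetO promoter.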

The target of series [2] is T1, Multidrug export protein MepA (Staphylococcus aureus (strain NCTC 8325)). The experiment in a line: Inhibition of MepA in Staphylococcus aureus SA-K2886 assessed as synergistic potentiation of EtBr-induced antimicrobial activity by measuring […] at 1.56 ug/ml by microdilution method based Checkerboard assay (reference value: 25 ug/ml). Summed up: as §1
(In general: Broth dilution looks for growth in wells or tubes with falling amounts of substance.)

Series [3] in a line: Drug metabolism in mouse liver microsomes assessed as oxidation at open piperidine ring or at hydroxylate at 50 uM in presence of NADPH regenerating system incubated for 120 mins by UPLC/MS analysis. It is filed as ADME, microsome. As to conditions: 2 h. An outline of the steps: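 1 mg/mL mouse liver microsomes in 0.1 M Tris-HCl pH 7.4 with test compound at 50 µM, DMSO up to ~3%. Preincubated 5 min at 37 °C, then started with NADPH regeneration system. Stopped at 120 min with cold methanol and centrifuged. Supernatant analysed by UPLC/MS (ESI, tandem quadrupole).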
Background: Microsomes from liver hold many membrane-bound enzymes, among them those of drug oxidation.

For 2 compounds, MIC and Drug metabolism results are on record in ChEMBL document CHEMBL4145675, “2-Phenylquinoline S. aureus NorA Efflux Pump Inhibitors: Evaluation of the Importance of Methoxy Group Introduction” (J Med Chem, 2018).

For `CCCOc1ccc(-c2cc(OCCN3CCc4cc(OC)c(OC)cc4C3)c3cc(OC)c(OC)cc3n2)cc1`, in series [1], the MIC was less than 1.56 mg/L.
In the case of `CCCOc1ccc(-c2cc(OCCN3CCCCC3)c3cc(OC)ccc3n2)cc1`, the MIC in series [2] is less than 1.56 mg/L. For the same compound, the Drug metabolism entry in series [3] is reported as “Metabolite_Detected”.
